In one experiment the test system is SMMC-7721. Description: Cytotoxicity against human SMMC7721 cells assessed as reduction in cell viability by MTT assay. It counts as functional, cell-based. An outline of the steps: (§1)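 MTT viability assay in human cancer cell lines. IC50 was defined as a 50% reduction of absorbance relative to the control assay. Adriamycin served as the positive control.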
For orientation: Formazan colour is commonly taken as a measure of viable cells.

Experiment [1] has as its system Cryptococcus neoformans. The experiment can be described thus: Antifungal activity against Cryptococcus neoformans ATCC 208821 after 72 hrs by MTT based microbroth dilution assay. It counts as functional. Conditions: ATCC 208821, 72 h. An outline of the steps:
(§2)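 MIC by broth microdilution in RPMI-1640 with NaHCO3 and MOPS, pH 7.0. DMSO stocks were 2-fold serially diluted to eight levels, then 10-fold in medium (1.1–0.0086 mg/mL). 10 µL was added to 100 µL yeast suspension: C. albicans and C. parapsilosis at 2 × 10^3 cfu/mL for 48 h; C. neoformans at 5 × 10^4 cfu/mL for 72 h; all at 28 °C. MTT added for 4 h, DMSO solubilization, A570.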
Background: Broth dilution looks for growth in wells or tubes with falling amounts of substance.

The subject of the next experiment is NCI-H460. The experiment can be described thus: Cytotoxicity against human NCI-H460 cells assessed as reduction in cell viability by MTT assay. It counts as functional, cell-based. An outline of the steps: as §1
Experiment [2] has as its system Candida parapsilosis. The experiment can be described thus: Antifungal activity against Candida parapsilosis ATCC 22019 after 48 hrs by MTT based microbroth dilution assay. It counts as functional. Conditions: Lodderomyces parapsilosis, ATCC 22019, 48 h. Summed up: as §2
A further experiment relates to BGC-823. Description: Cytotoxicity against human BGC823 cells assessed as reduction in cell viability by MTT assay. The format is functional, cell-based. An outline of the steps:
as §1

A further experiment deals with Caco-2. Description: Cytotoxicity against human Caco2 cells assessed as reduction in cell viability by MTT assay. It counts as functional, cell-based. Summed up: as §1
The subject of experiment [3] is Candida albicans. Description: Antifungal activity against Candida albicans ATCC MYA-2876 after 48 hrs by MTT based microbroth dilution assay. It counts as functional. The following applies: ATCC MYA-2876, 48 h. Summed up: as §2
Another experiment concerns Bacillus spizizenii. Description: Antibacterial activity against Bacillus subtilis ATCC 6633 at 100 ug/ml after 24 hrs by MTT based microbroth dilution assay. It counts as functional, organism-based.
Experiment [4] relates to Cryptococcus neoformans. Description: Antifungal activity against Cryptococcus neoformans ATCC 208821 at 100 ug/ml after 72 hrs by MTT based microbroth dilution assay. It counts as functional, organism-based.
The test system of another experiment is Staphylococcus aureus. The experiment can be described thus: Antibacterial activity against Staphylococcus aureus ATCC 25923 at 100 ug/ml after 24 hrs by MTT based microbroth dilution assay. It counts as functional, organism-based.
The next experiment deals with Escherichia coli. Description: Antibacterial activity against Escherichia coli ATCC 25922 at 100 ug/ml after 24 hrs by MTT based microbroth dilution assay. It counts as functional, organism-based.
Experiment [5] has as its system Candida albicans. The experiment can be described thus: Antifungal activity against Candida albicans ATCC MYA-2876 at 100 ug/ml after 48 hrs by MTT based microbroth dilution assay. It counts as functional, organism-based.
Experiment [6] concerns Candida parapsilosis. The experiment can be described thus: Antifungal activity against Candida parapsilosis ATCC 22019 at 100 ug/ml after 48 hrs by MTT based microbroth dilution assay. The format is functional, organism-based.

Values after ≈ are worked out from the molar mass of the structure shown. Structures can show the parent of a compound that is named as a salt. Active and inactive are the calls of the source.

The term IC50 denotes the midpoint of a concentration-inhibition curve. For orientation: MIC means the lowest concentration found to suppress growth. Low readings indicate greater potency, high ones weaker potency. As to `C[C@H]1CC[C@@H](O)[C@@]2(C)C[C@H](O)CC[C@]12O`, the IC50 was more than 100 µM in the experiment with SMMC-7721, more than 100 µM in the experiment on NCI-H460, 47.2 µM in the experiment with BGC-823 and 42.5 µM in the experiment on Caco-2. Besides, the minimal inhibitory concentration (MIC) with Cryptococcus neoformans [1] is more than 100 µg/mL; against Candida parapsilosis [2], 100 µg/mL (≈ 467 µM); in the experiment on Candida albicans [3], 100 µg/mL (≈ 467 µM).

As to `CC1(C)C[C@H]2[C@H]1CC[C@@]1(C)C[C@]2(O)CC[C@@H]1O`, the outcome in the experiment on SMMC-7721, with Bacillus spizizenii, in the experiment with Cryptococcus neoformans [4], in the experiment with Staphylococcus aureus, with NCI-H460 and in the experiment on Escherichia coli was inactive. For the same compound, the outcome in the experiment on BGC-823, in the experiment on Candida albicans [5], in the experiment with Caco-2 and in the experiment on Candida parapsilosis [6] was inactive.

For the compound `CO/C1=C\C(C)=C\[C@@H](C)[C@@H](O)[C@@H](C)C/C(C)=C/C=C/[C@H](OC)[C@@H]([C@@H](C)[C@@H](O)[C@H](C)[C@@]2(O)C[C@@H](OC(=O)/C=C/C(N)=O)[C@H](C)[C@@H](C(C)C)O2)OC1=O`, the IC50 was determined as 1.05 µM in the experiment on SMMC-7721, 2.34 µM with NCI-H460, 0.99 µM in the experiment with BGC-823 and 2.3 µM in the experiment on Caco-2. The MIC against Cryptococcus neoformans [1] was found to be 25 µg/mL (≈ 34.7 µM); against Candida parapsilosis [2] it was 1.56 µg/mL (≈ 2.17 µM); in the experiment on Candida albicans [3], 100 µg/mL (≈ 139 µM).

Turning to `CC1(C)C[C@H]2[C@H]1CC[C@]1(C)CCC[C@@]2(O)C1`, the result with SMMC-7721, in the experiment with Bacillus spizizenii, in the experiment on Cryptococcus neoformans [4], with Staphylococcus aureus, in the experiment on NCI-H460 and in the experiment on Escherichia coli was inactive. Besides, the result in the experiment with BGC-823, in the experiment with Candida albicans [5], in the experiment on Caco-2 and in the experiment on Candida parapsilosis [6] was inactive.

Take `CO/C1=C\C(C)=C\[C@@H](C)[C@@H](O)[C@@H](C)C/C(C)=C/C=C/[C@H](OC)[C@@H]([C@@H](C)[C@@H](O)[C@H](C)[C@@]2(O)C[C@@H](OC)[C@H](C)[C@@H](C(C)C)O2)OC1=O` [BAFILOMYCIN G]: the IC50 is 8.67 µM in the experiment with SMMC-7721, more than 100 µM in the experiment with NCI-H460, 69.2 µM in the experiment on BGC-823 and more than 100 µM in the experiment on Caco-2. In addition, the result with Bacillus spizizenii, in the experiment on Cryptococcus neoformans [4], in the experiment on Staphylococcus aureus, in the experiment with Escherichia coli, in the experiment with Candida albicans [5] and in the experiment with Candida parapsilosis [6] was inactive.

Take `C[C@H]1[C@@H](O)CC[C@@]2(C)CCCC[C@]12O`: the IC50 in the experiment on SMMC-7721 is more than 100 µM; in the experiment on NCI-H460 it was more than 100 µM; in the experiment on BGC-823, 49.3 µM; with Caco-2, more than 100 µM. For the same compound, the result with Bacillus spizizenii, with Cryptococcus neoformans [4], with Staphylococcus aureus, in the experiment with Escherichia coli, in the experiment on Candida albicans [5] and in the experiment with Candida parapsilosis [6] was inactive.

As for `CC1=C[C@@H]2[C@@H](C(C)C)CC[C@H](C)[C@]2(O)CC1`, the result in the experiment with SMMC-7721, in the experiment on Bacillus spizizenii, in the experiment on Cryptococcus neoformans [4], in the experiment on Staphylococcus aureus, with NCI-H460 and in the experiment with Escherichia coli was inactive. In addition, the result with BGC-823, with Candida albicans [5], in the experiment on Caco-2 and with Candida parapsilosis [6] was inactive.

On to `C[C@@H]1[C@H](O)[C@@H](C)/C=C/C=C/C=C/C=C/C=C/C=C/C=C/[C@H](O[C@@H]2O[C@H](C)[C@@H](O)[C@H](N)[C@@H]2O)C[C@@H]2O[C@](O)(C[C@@H](O)C[C@@H](O)[C@H](O)CC[C@@H](O)C[C@@H](O)CC(=O)O[C@H]1C)C[C@H](O)[C@H]2C(=O)O` [AMPHOTERICIN B], for which the MIC against Cryptococcus neoformans [1] turned out to be 2 µg/mL (≈ 2.16 µM); in the experiment on Candida parapsilosis [2], 2 µg/mL (≈ 2.16 µM); against Candida albicans [3] it was 1 µg/mL (≈ 1.08 µM).

`C[C@H]1CC[C@@H](O)[C@@]2(C)CCCC[C@]12O`: the half-maximal inhibitory concentration (IC50) in the experiment with SMMC-7721 was 41.7 µM; with NCI-H460, more than 100 µM; in the experiment on BGC-823, 34.6 µM; with Caco-2 it was 85.5 µM. For the same compound, the MIC against Cryptococcus neoformans [1] was more than 100 µg/mL; in the experiment with Candida parapsilosis [2], 3.13 µg/mL (≈ 15.8 µM); against Candida albicans [3] it was 12.5 µg/mL (≈ 63 µM).

Regarding `CO/C1=C\C(C)=C\[C@@H](C)[C@@H](O)[C@@H](C)C/C(C)=C/C=C/[C@H](OC)[C@@H]([C@@H](C)[C@@H](O)[C@H](C)[C@@]2(OC)C[C@@H](O)[C@H](C)[C@@H](C(C)C)O2)OC1=O`, the IC50 was 9.42 µM in the experiment on SMMC-7721, 26.7 µM in the experiment on NCI-H460, 22.4 µM in the experiment on BGC-823 and 10.2 µM with Caco-2. For the same compound, the result in the experiment with Bacillus spizizenii, in the experiment with Cryptococcus neoformans [4], in the experiment with Staphylococcus aureus, in the experiment with Escherichia coli, with Candida albicans [5] and in the experiment on Candida parapsilosis [6] was inactive.

Regarding `CO/C1=C\C(C)=C\[C@@H](C)[C@@H](O)[C@@H](C)C/C(C)=C/C=C/[C@H](OC)[C@@H]([C@@H](C)[C@@H](O)[C@H](C)[C@@]2(OC)C[C@@H](OC(=O)/C=C/C(N)=O)[C@H](C)[C@@H](C(C)C)O2)OC1=O`, the IC50 in the experiment with SMMC-7721 came out at 1.36 µM; with NCI-H460, 5.02 µM; in the experiment on BGC-823 it was 3.58 µM; in the experiment on Caco-2, 2.81 µM. In addition, the result in the experiment with Bacillus spizizenii, in the experiment on Cryptococcus neoformans [4], in the experiment on Staphylococcus aureus, in the experiment on Escherichia coli, with Candida albicans [5] and in the experiment on Candida parapsilosis [6] was inactive.

`CO/C1=C/C(C)=C/[C@@H](C)[C@@H](O)[C@@H](C)C/C(C)=C/C=C/[C@H](OC)C([C@@H](C)[C@@H](O)[C@H](C)C(=O)/C=C/[C@H](C)[C@H](O)C(C)C)OC1=O` (some centres not stated): the IC50 in the experiment on SMMC-7721 was determined as 9.79 µM; in the experiment with NCI-H460, 49.8 µM; in the experiment with BGC-823, 9.46 µM; in the experiment on Caco-2 it was 14.6 µM. The outcome in the experiment on Bacillus spizizenii, in the experiment on Cryptococcus neoformans [4], in the experiment with Staphylococcus aureus, with Escherichia coli, in the experiment on Candida albicans [5] and with Candida parapsilosis [6] was inactive.

For the compound `CO/C1=C\C(C)=C\[C@@H](C)[C@@H](O)[C@@H](C)C/C(C)=C/C=C/[C@H](OC)[C@@H]([C@@H](C)[C@@H](O)[C@H](C)[C@@]2(O)C[C@@H](O)[C@H](C)[C@@H](C(C)C)O2)OC1=O` [BAFILOMYCIN A1], the IC50 in the experiment with SMMC-7721 came out at 2.03 µM; in the experiment with NCI-H460, 12.4 µM; with BGC-823, 6.47 µM; with Caco-2, 5.49 µM. For the same compound, the outcome in the experiment on Bacillus spizizenii, with Cryptococcus neoformans [4], with Staphylococcus aureus, in the experiment with Escherichia coli, in the experiment with Candida albicans [5] and with Candida parapsilosis [6] was inactive.

Consider `C/C1=C\[C@@H](O)C[C@H](C)/C=C/[C@H](C(C)(C)O)CC1`, for which the result in the experiment with SMMC-7721, in the experiment on Bacillus spizizenii, in the experiment on Cryptococcus neoformans [4], in the experiment with Staphylococcus aureus, in the experiment on NCI-H460 and in the experiment with Escherichia coli was inactive. The outcome with BGC-823, with Candida albicans [5], in the experiment with Caco-2 and in the experiment on Candida parapsilosis [6] was inactive.

In the case of `COc1cccc2c1C(=O)c1c(O)c3c(c(O)c1C2=O)C[C@@](O)(C(=O)CO)C[C@@H]3O[C@H]1C[C@H](N)[C@H](O)[C@H](C)O1` [DOXORUBICIN HYDROCHLORIDE], the IC50 with SMMC-7721 came out at 2.24 µM; in the experiment on NCI-H460 it was 0.98 µM; with Caco-2, 0.97 µM.

As for `CO/C1=C\C(C)=C\[C@@H](C)[C@@H](O)[C@@H](C)C/C(C)=C/C=C/[C@H](OC)[C@@H]([C@@H](C)[C@@H](O)[C@H](C)[C@@]2(OC)CC[C@H](C)[C@@H](C(C)C)O2)OC1=O`, the IC50 is 13.6 µM in the experiment on SMMC-7721, more than 100 µM in the experiment with NCI-H460, 46.9 µM with BGC-823 and more than 100 µM in the experiment on Caco-2. Moreover, the result in the experiment with Bacillus spizizenii, with Cryptococcus neoformans [4], in the experiment with Staphylococcus aureus, in the experiment with Escherichia coli, in the experiment on Candida albicans [5] and with Candida parapsilosis [6] was inactive.

For the origin of these results see ChEMBL document CHEMBL4425091, “Bafilomycins and Odoriferous Sesquiterpenoids from Streptomyces albolongus Isolated from Elephas maximus Feces” (J Nat Prod, 2016).
